Laboratory results published in ChEMBL document CHEMBL1140210, “In pursuit of natural product leads: synthesis and biological evaluation of 2-[3-hydroxy-2-[(3-hydroxypyridine-2-carbonyl)amino]phenyl]benzoxazole-4-carboxylic acid (A-33853) and its analogues: discovery of N-(2-benzoxazol-2-ylphenyl)benzamides as novel antileishmanial chemotypes” (J Med Chem, 2008).
pIC50: −log10 of the molar value. The source made the active and inactive calls. The calls are words filed in the database; no cut-off is given here.

Assays:
Leishmania donovani [1] = assay: Antileishmanial activity against Leishmania donovani MHOM/ET/67/L82; type: functional, organism-based
Outline: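 Tested on axenic amastigote cultures of L. donovani strain MHOM/ET/67/L82. Activity is reported as IC50.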

Leishmania donovani [2] = assay: Antiparasitic activity against Leishmania donovani amastigote in mouse peritoneal macrophages assessed as reduction of parasite burden at 10 ug/mL after 96 hrs; type: functional, organism-based
[3] = Selectivity index, ratio of IC50 for rat L6 cells to IC50 for Leishmania donovani MHOM/ET/67/L82; type: toxicity, cell-based; settings: read-out: Ratio IC50
L6 = assay: Cytotoxicity against rat L6 cells; type: cell-based; settings: for pIC50: Rattus norvegicus, L6; for Activity: rat, l6
Leishmania donovani [4] = assay: Antileishmanial activity against Leishmania donovani MHOM/ET/67/L82 at 4.8 ug/mL; type: functional
Plasmodium falciparum = assay: Antimalarial activity against chloroquine and pyrimethamine-resistant Plasmodium falciparum K1 at 4.8 ug/mL; type: functional
Trypanosoma cruzi = assay: Antitrypanosomal activity against Trypanosoma cruzi Tulahuen C2C4 at 4.8 ug/mL; type: functional
Leishmania donovani [5] = assay: Antileishmanial activity against Leishmania donovani MHOM/ET/67/L82 at 0.8 ug/mL; type: functional

| SMILES | pIC50 (Leishmania donovani [1]) | Activity (Leishmania donovani [2]) | selectivity ratio [3] | pIC50 (L6) | inhibition at 4.8 µg/mL (Leishmania donovani [4]) [%] | inhibition at 4.8 µg/mL (Plasmodium falciparum) [%] | inhibition at 4.8 µg/mL (Trypanosoma cruzi) [%] | inhibition at 0.8 µg/mL (Leishmania donovani [5]) [%] | Activity (L6) |
| --- | --- | --- | --- | --- | --- | --- | --- | --- | --- |
| CCCCCCCCCCCCCCCCOP(=O)([O-])OCC[N+](C)(C)C [MILTEFOSINE] |  |  | 565 | 3.83 |  |  |  |  |  |
| O=C(Nc1c(O)cccc1-c1nc2c(C(=O)O)cccc2o1)c1ncccc1O | 7.10 |  | 185 | 4.85 | 100 | 97 | 96 | 100 |  |
| O=C(Nc1c(O)cccc1-c1nc2c(C(=O)O)cccc2o1)c1cccnc1Cl |  |  |  |  |  |  |  | < 30 | Not Traceable |
| Cc1cc(C(=O)Nc2c(O)cccc2-c2nc3c(C(=O)O)cccc3o2)no1 |  |  |  |  |  |  |  | < 30 | Not Traceable |
| O=C(Nc1ccccc1-c1nc2c(C(=O)O)cccc2o1)c1ccccc1 | 6.02 | inactive | 118 | 3.94 |  |  |  |  |  |
| O=C(Nc1c(O)cccc1-c1nc2c(C(=O)O)cccc2o1)c1cc(-c2ccccc2)nc2ccccc12 | 5.93 |  | 92 | 3.97 |  |  |  |  |  |
| COc1cccc(-c2nc3c(C(=O)O)cccc3o2)c1NC(=O)c1cccnc1Cl |  |  |  |  |  |  |  | < 30 | Not Traceable |
| O=C(Nc1c(O)cccc1-c1nc2c(C(=O)O)cccc2o1)c1cc(O)c(O)c(O)c1 |  |  |  |  |  |  |  | < 30 | Not Traceable |
| O=C(Nc1c(O)cccc1-c1nc2c(C(=O)O)cccc2o1)c1cccnc1 | 5.36 |  | 55 | 3.62 |  |  |  |  |  |

More lines, main results first:

| pIC50 (Leishmania donovani [1]) | SMILES | Activity (Leishmania donovani [2]) | selectivity ratio [3] | pIC50 (L6) | inhibition at 4.8 µg/mL (Leishmania donovani [4]) [%] | inhibition at 4.8 µg/mL (Plasmodium falciparum) [%] | inhibition at 4.8 µg/mL (Trypanosoma cruzi) [%] | inhibition at 0.8 µg/mL (Leishmania donovani [5]) [%] | Activity (L6) |
| --- | --- | --- | --- | --- | --- | --- | --- | --- | --- |
| 6.17 | O=C(Nc1c(O)cccc1-c1nc2c(C(=O)O)cccc2o1)c1cc2ccccc2[nH]1 | inactive | 312 | 3.67 |  |  |  |  |  |
| 5.76 | O=C(Nc1c(O)cccc1-c1nc2c(C(=O)O)cccc2o1)c1ccccc1 |  | > 138 | < 3.62 |  |  |  |  |  |
| 5.72 | O=C(Nc1c(O)cccc1-c1nc2c(C(=O)O)cccc2o1)c1ccc(F)c(F)c1F |  | 111 | 3.68 |  |  |  |  |  |
| 6.28 | O=C(Nc1c(O)cccc1-c1nc2c(C(=O)O)cccc2o1)c1ncccc1F | inactive | 392 | 3.69 |  |  |  |  |  |
| 6.29 | O=C(Nc1c(O)cccc1-c1nc2c(C(=O)O)cccc2o1)c1cnccn1 | inactive | 185 | 4.03 |  |  |  |  |  |
| 5.71 | O=C(Nc1c(O)cccc1-c1nc2c(C(=O)O)cccc2o1)c1cccc(Cl)c1 |  | 74 | 3.84 |  |  |  |  |  |
| 6.07 | O=C(Nc1c(O)cccc1-c1nc2c(C(=O)O)cccc2o1)c1ccccc1O | inactive | 100 | 4.07 |  |  |  |  |  |
| 5.51 | COc1cccc(-c2nc3c(C(=O)O)cccc3o2)c1NC(=O)c1cc2ccccc2[nH]1 |  | 69 | 3.68 |  |  |  |  |  |
| 6.03 | O=C(Nc1c(O)cccc1-c1nc2c(C(=O)O)cccc2o1)c1cc(-c2ccccc2)on1 | inactive | 152 | 3.85 |  |  |  |  |  |
| 6.51 | O=C(Nc1c(O)cccc1-c1nc2c(C(=O)O)cccc2o1)c1ccccn1 | inactive | 99 | 4.51 |  |  |  |  |  |
